Measured values from ChEMBL document CHEMBL1122494, “New selenium-75 labeled radiopharmaceuticals: selenonium analogues of dopamine” (J Med Chem, 1983).

Assays:
Type in all cases: ADME, organism-based
Rattus norvegicus [1] = experiment: Tissue radioactivity ratio in adrenal to Kidney 5 min after Intravenous Injection in rats; details: in vivo
Method in brief: (§1)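 Same rat biodistribution: female Sprague-Dawley rats (100-300 g), 5-6 μCi [75Se]selenonium salt in 0.2 mL saline iv by tail vein, five per time point, killed by cardioectomy under chloroform. Ratios are tissue-to-tissue quotients of gamma-counted % injected dose per gram in each organ (adrenal, heart, kidney, liver, blood).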

Rattus norvegicus [2] = experiment: Distribution of Se-75 activity in Lung of female Sprague-Dawley Rat 60 min after iv administration of compound; details: in vivo, 1 h
Method in brief: (§2)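 Female Sprague-Dawley rats (100-300 g), five per group, got [75Se]selenonium salt in 0.2 mL saline (5-6 μCi) by lateral tail vein. They were killed by cardioectomy under chloroform anesthesia at the stated time. A sample of the large organ was weighed and gamma counted, and counts were converted to % injected dose/g. Values are mean and SEM of five.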

Rattus norvegicus [3] = experiment: Tissue radioactivity ratio in adrenal to Liver 30 min after Intravenous Injection in rats; details: in vivo, 0.5 h; method in brief: as §1
Rattus norvegicus [4] = experiment: Tissue radioactivity ratio in adrenal to Liver 240 min after Intravenous Injection in rats; details: in vivo, 4 h; method in brief: as §1
Rattus norvegicus [5] = experiment: Distribution of Se-75 activity in Adrenal of female Sprague-Dawley Rat 5 min after iv administration of compound; details: in vivo
Method in brief: (§3)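 Female Sprague-Dawley rats (100-300 g), five per group, got [75Se]selenonium salt by lateral tail vein: 0.2 mL saline with 5-6 μCi. Groups were killed by cardioectomy under chloroform anesthesia at the set times. The organ was taken intact, rinsed with saline, blotted, weighed and gamma counted. Values are % injected dose/g, mean and SEM of five.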

Rattus norvegicus [6] = experiment: Distribution of Se-75 activity in Brain of female Sprague-Dawley Rat 5 min after iv administration of compound; details: in vivo
Rattus norvegicus [7] = experiment: Distribution of Se-75 activity in Lung of female Sprague-Dawley Rat 30 min after iv administration of compound; details: in vivo, 0.5 h; method in brief: as §2
Rattus norvegicus [8] = experiment: Tissue radioactivity ratio in adrenal to Liver 60 min after Intravenous Injection in rats; details: in vivo, 1 h; method in brief: as §1
Rattus norvegicus [9] = experiment: Tissue radioactivity ratio in adrenal to blood 5 min after Intravenous Injection in rats; details: other tissue; method in brief: as §1
Rattus norvegicus [10] = experiment: Distribution of Se-75 activity in blood of female Sprague-Dawley Rat 240 min after iv administration of compound; details: in vivo, 4 h
Method in brief: (§4)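 Female Sprague-Dawley rats (100-300 g) got 5-6 μCi of [75Se]selenonium salt in 0.2 mL saline via lateral tail vein. Groups of five were anesthetized with chloroform at set times and killed by cardioectomy. Tissues were rinsed, blotted and weighed, then gamma-counted. Values are % injected dose per gram, mean and SEM of five.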

Rattus norvegicus [11] = experiment: Tissue radioactivity ratio in adrenal to Liver 120 min after Intravenous Injection in rats; details: in vivo, 2 h; method in brief: as §1
Rattus norvegicus [12] = experiment: Distribution of Se-75 activity in blood of female Sprague-Dawley Rat 15 min after iv administration of compound; details: in vivo, 0.25 h
Method in brief: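 Tail-vein injection of 5-6 μCi [75Se]selenonium salt in 0.2 mL saline into female Sprague-Dawley rats (100-300 g), five per group. Rats were killed by cardioectomy under chloroform anesthesia at the time point. Radioactivity was gamma counted and expressed as % injected dose/g, mean and SEM of five.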

Rattus norvegicus [13] = experiment: Distribution of Se-75 activity in blood of female Sprague-Dawley Rat 60 min after iv administration of compound; details: in vivo, 1 h; method in brief: as §4
Rattus norvegicus [14] = experiment: Distribution of Se-75 activity in Kidney of female Sprague-Dawley Rat 5 min after iv administration of compound; details: in vivo; method in brief: as §3
Rattus norvegicus [15] = experiment: Distribution of Se-75 activity in Brain of female Sprague-Dawley Rat 60 min after iv administration of compound; details: in vivo, 1 h
Rattus norvegicus [16] = experiment: Tissue radioactivity ratio in adrenal to Liver 15 min after Intravenous Injection in rats; details: in vivo, 0.25 h; method in brief: as §1
Rattus norvegicus [17] = experiment: Tissue radioactivity ratio in adrenal to blood 30 min after Intravenous Injection in rats; details: other tissue, 0.5 h; method in brief: as §1
Rattus norvegicus [18] = experiment: Distribution of Se-75 activity in Brain of female Sprague-Dawley Rat 15 min after iv administration of compound; details: in vivo, 0.25 h
Rattus norvegicus [19] = experiment: Tissue radioactivity ratio in Heart to Blood 120 min after Intravenous Injection in rats; details: other tissue, 2 h; method in brief: as §1
Rattus norvegicus [20] = experiment: Distribution of Se-75 activity in Liver of female Sprague-Dawley Rat 120 min after iv administration of compound; details: in vivo, 2 h; method in brief: as §2
Rattus norvegicus [21] = experiment: Distribution of Se-75 activity in blood of female Sprague-Dawley Rat 5 min after iv administration of compound; details: in vivo; method in brief: as §4
Rattus norvegicus [22] = experiment: Tissue radioactivity ratio in adrenal to Kidney 60 min after Intravenous Injection in rats; details: in vivo, 1 h; method in brief: as §1
Rattus norvegicus [23] = experiment: Tissue radioactivity ratio in adrenal to Liver 5 min after Intravenous Injection in rats; details: in vivo; method in brief: as §1
Rattus norvegicus [24] = experiment: Distribution of Se-75 activity in Adrenal of female Sprague-Dawley Rat 60 min after iv administration of compound; details: in vivo, 1 h; method in brief: as §3
Rattus norvegicus [25] = experiment: Distribution of Se-75 activity in Kidney of female Sprague-Dawley Rat 30 min after iv administration of compound; details: in vivo, 0.5 h; method in brief: as §3
Rattus norvegicus [26] = experiment: Distribution of Se-75 activity in Liver of female Sprague-Dawley Rat 30 min after iv administration of compound; details: in vivo, 0.5 h; method in brief: as §2
Rattus norvegicus [27] = experiment: Distribution of Se-75 activity in Kidney of female Sprague-Dawley Rat 15 min after iv administration of compound; details: in vivo, 0.25 h; method in brief: as §3
Rattus norvegicus [28] = experiment: Distribution of Se-75 activity in blood of female Sprague-Dawley Rat 30 min after iv administration of compound; details: in vivo, 0.5 h; method in brief: as §4
Rattus norvegicus [29] = experiment: Distribution of Se-75 activity in Heart of female Sprague-Dawley Rat 15 min after iv administration of compound; details: in vivo, 0.25 h; method in brief: as §3
Rattus norvegicus [30] = experiment: Distribution of Se-75 activity in Liver of female Sprague-Dawley Rat 240 min after iv administration of compound; details: in vivo, 4 h; method in brief: as §2
Rattus norvegicus [31] = experiment: Distribution of Se-75 activity in Adrenal of female Sprague-Dawley Rat 30 min after iv administration of compound; details: in vivo, 0.5 h; method in brief: as §3
Rattus norvegicus [32] = experiment: Tissue radioactivity ratio in adrenal to Kidney 15 min after Intravenous Injection in rats; details: in vivo, 0.25 h; method in brief: as §1
Rattus norvegicus [33] = experiment: Tissue radioactivity ratio in adrenal to blood 60 min after Intravenous Injection in rats; details: other tissue, 1 h; method in brief: as §1
Rattus norvegicus [34] = experiment: Distribution of Se-75 activity in Kidney of female Sprague-Dawley Rat 60 min after iv administration of compound; details: in vivo, 1 h; method in brief: as §3
Rattus norvegicus [35] = experiment: Tissue radioactivity ratio in adrenal to Kidney 240 min after Intravenous Injection in rats; details: in vivo, 4 h; method in brief: as §1
Rattus norvegicus [36] = experiment: Tissue radioactivity ratio in Heart to Blood 30 min after Intravenous Injection in rats; details: other tissue, 0.5 h; method in brief: as §1
Rattus norvegicus [37] = experiment: Distribution of Se-75 activity in Heart of female Sprague-Dawley Rat 60 min after iv administration of compound; details: in vivo, 1 h; method in brief: as §3
Rattus norvegicus [38] = experiment: Distribution of Se-75 activity in Liver of female Sprague-Dawley Rat 15 min after iv administration of compound; details: in vivo, 0.25 h; method in brief: as §2
Rattus norvegicus [39] = experiment: Distribution of Se-75 activity in Adrenal of female Sprague-Dawley Rat 15 after iv administration of compound; details: in vivo; method in brief: as §3
Rattus norvegicus [40] = experiment: Distribution of Se-75 activity in Heart of female Sprague-Dawley Rat 30 min after iv administration of compound; details: in vivo, 0.5 h; method in brief: as §3
Rattus norvegicus [41] = experiment: Tissue radioactivity ratio in Heart to Blood 15 min after Intravenous Injection in rats; details: other tissue, 0.25 h; method in brief: as §1

COc1ccc(CC[Se+](C)C)cc1OC.[I-] was tested, and the Ratio (Rattus norvegicus [1]) was 0.31, the Dose/g (Rattus norvegicus [2]) was 0.38% and the Ratio (Rattus norvegicus [3]) was 0.54. It also gave a Ratio (Rattus norvegicus [4]) of 3.55, a Dose/g (Rattus norvegicus [5]) of 0.86% and a Dose/g (Rattus norvegicus [6]) of 0.03%. The Dose/g (Rattus norvegicus [7]) was 0.75%, the Ratio (Rattus norvegicus [8]) was 1.14 and the Ratio (Rattus norvegicus [9]) was 2.53. The Dose/g (Rattus norvegicus [10]) was 0.03%, the Ratio (Rattus norvegicus [11]) was 2.55 and the Dose/g (Rattus norvegicus [12]) was 0.26%. For the same compound, the Dose/g (Rattus norvegicus [13]) was 0.12%, the Dose/g (Rattus norvegicus [14]) was 2.73% and the Dose/g (Rattus norvegicus [15]) was 0.01%. It also gave a Ratio (Rattus norvegicus [16]) of 0.46, a Ratio (Rattus norvegicus [17]) of 4.27 and a Dose/g (Rattus norvegicus [18]) of 0.02%. It also gave a Ratio (Rattus norvegicus [19]) of 2.12, a Dose/g (Rattus norvegicus [20]) of 0.29% and a Dose/g (Rattus norvegicus [21]) of 0.34%. For the same compound, the Ratio (Rattus norvegicus [22]) was 1.34, the Ratio (Rattus norvegicus [23]) was 0.35 and the Dose/g (Rattus norvegicus [24]) was 0.71%. It also gave a Dose/g (Rattus norvegicus [25]) of 0.99%, a Dose/g (Rattus norvegicus [26]) of 1.75% and a Dose/g (Rattus norvegicus [27]) of 1.29%. The Dose/g (Rattus norvegicus [28]) was 0.22%, the Dose/g (Rattus norvegicus [29]) was 1.16% and the Dose/g (Rattus norvegicus [30]) was 0.18%. It also gave a Dose/g (Rattus norvegicus [31]) of 0.94%, a Ratio (Rattus norvegicus [32]) of 0.68 and a Ratio (Rattus norvegicus [33]) of 5.92. The Dose/g (Rattus norvegicus [34]) was 0.53%, the Ratio (Rattus norvegicus [35]) was 4 and the Ratio (Rattus norvegicus [36]) was 2.64. The Dose/g (Rattus norvegicus [37]) was 0.27%, the Dose/g (Rattus norvegicus [38]) was 1.93% and the Dose/g (Rattus norvegicus [39]) was 0.88%. For the same compound, the Dose/g (Rattus norvegicus [40]) was 0.58% and the Ratio (Rattus norvegicus [41]) was 4.46.
C[Se+](C)CCc1ccc(O)c(O)c1.[Cl-] gave a Ratio (Rattus norvegicus [1]) of 0.29, a Dose/g (Rattus norvegicus [2]) of 0.58% and a Ratio (Rattus norvegicus [3]) of 0.31. It also gave a Ratio (Rattus norvegicus [4]) of 2.56, a Dose/g (Rattus norvegicus [5]) of 0.78% and a Dose/g (Rattus norvegicus [6]) of 0.02%. It also gave a Dose/g (Rattus norvegicus [7]) of 0.83%, a Ratio (Rattus norvegicus [8]) of 1.04 and a Ratio (Rattus norvegicus [9]) of 2.22. It also gave a Dose/g (Rattus norvegicus [10]) of 0.05%, a Ratio (Rattus norvegicus [11]) of 2.28 and a Dose/g (Rattus norvegicus [12]) of 0.3%. The Dose/g (Rattus norvegicus [13]) was 0.18%, the Dose/g (Rattus norvegicus [14]) was 2.65% and the Dose/g (Rattus norvegicus [15]) was 0.01%. For the same compound, the Ratio (Rattus norvegicus [16]) was 0.43, the Ratio (Rattus norvegicus [17]) was 3.07 and the Dose/g (Rattus norvegicus [18]) was 0.01%. For the same compound, the Ratio (Rattus norvegicus [19]) was 2.62, the Dose/g (Rattus norvegicus [20]) was 0.32% and the Dose/g (Rattus norvegicus [21]) was 0.35%. The Ratio (Rattus norvegicus [22]) was 1.47, the Ratio (Rattus norvegicus [23]) was 0.42 and the Dose/g (Rattus norvegicus [24]) was 0.87%. The Dose/g (Rattus norvegicus [25]) was 1.07%, the Dose/g (Rattus norvegicus [26]) was 2.73% and the Dose/g (Rattus norvegicus [27]) was 1.07%. For the same compound, the Dose/g (Rattus norvegicus [28]) was 0.28%, the Dose/g (Rattus norvegicus [29]) was 1.58% and the Dose/g (Rattus norvegicus [30]) was 0.23%. It also gave a Dose/g (Rattus norvegicus [31]) of 0.86%, a Ratio (Rattus norvegicus [32]) of 0.81 and a Ratio (Rattus norvegicus [33]) of 4.83. It also gave a Dose/g (Rattus norvegicus [34]) of 0.59%, a Ratio (Rattus norvegicus [35]) of 3.28 and a Ratio (Rattus norvegicus [36]) of 3.86. It also gave a Dose/g (Rattus norvegicus [37]) of 0.46%, a Dose/g (Rattus norvegicus [38]) of 2% and a Dose/g (Rattus norvegicus [39]) of 0.87%. It also gave a Dose/g (Rattus norvegicus [40]) of 1.08% and a Ratio (Rattus norvegicus [41]) of 5.27.
